Test results: ChEMBL document CHEMBL5058577, “EUbOPEN Chemogenomics Library 2 (Multiplex)” (2022)

Tested on: Fibroblast
Test: Multiplex assay against human fibroblast
Type: toxicity, cell-based
In short: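 Cells were classed with CellPathfinder machine-learning gating, first as Hoechst high-intensity objects or normal cells, then (normal cells) as healthy, pyknosed or fragmented nuclei, and finally (pyknosed cells) as mitotic or apoptotic. Staining of live cells at seeding used Hoechst33342, BioTracker Green Microtubule Cytoskeleton Dye, MitoTracker Red and Annexin V Alexa Fluor 680, with imaging on a CQ1 microscope at 37°C and 5% CO2 after compound addition. Tubulin, mitochondrial-mass and membrane-permeability phenotypes are per cents of healthy-nucleus cells.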

[1] = 12 h, 1 µM, compound concentration 1 uM, replicate 1
[2] = 12 h, 1 µM, compound concentration 1 uM, replicate 2
[3] = 12 h, 10 µM, compound concentration 10 uM, replicate 1
[4] = 12 h, 10 µM, compound concentration 10 uM, replicate 2
[5] = 24 h, 1 µM, compound concentration 1 uM, replicate 1
[6] = 24 h, 1 µM, compound concentration 1 uM, replicate 2
[7] = 24 h, 10 µM, compound concentration 10 uM, replicate 1
[8] = 24 h, 10 µM, compound concentration 10 uM, replicate 2
[9] = 48 h, 1 µM, compound concentration 1 uM, replicate 1
[10] = 48 h, 1 µM, compound concentration 1 uM, replicate 2
[11] = 48 h, 10 µM, compound concentration 10 uM, replicate 1
[12] = 48 h, 10 µM, compound concentration 10 uM, replicate 2

## CN1CCN2c3ncccc3Cc3ccccc3C2C1 (stereo not given) [MIRTAZAPINE]
[1]
  Population Apoptotic (%): 44%
  Population Fragmented Nuclei (%): 10%
  Population Healthy Nuclei (%): 77%
  Population Hoechst High Intensity Objects (%): 3%
  Population Membrane Permeable-Phenotype (%): 0%
  Population Mitochondria Different-Phenotype (%): 6%
  Population Mitotic Cells (%): 56%
  Population Normal (%): 96%
  Population Pyknosed Nuclei (%): 12%
  Population Tubulin-Different-Phenotype (%): 24%
  Total Cell Count: 213
[2]
  Population Apoptotic (%): 33%
  Population Fragmented Nuclei (%): 24%
  Population Healthy Nuclei (%): 47%
  Population Membrane Permeable-Phenotype (%): 4%
  Population Mitochondria Different-Phenotype (%): 5%
  Population Mitotic Cells (%): 66%
  Population Pyknosed Nuclei (%): 27%
  Population Tubulin-Different-Phenotype (%): 45%
  Total Cell Count: 156
[3]
  Population Apoptotic (%): 44%
  Population Fragmented Nuclei (%): 19%
  Population Healthy Nuclei (%): 69%
  Population Hoechst High Intensity Objects (%): 1%
  Population Membrane Permeable-Phenotype (%): 0%
  Population Mitochondria Different-Phenotype (%): 8%
  Population Mitotic Cells (%): 55%
  Population Normal (%): 98%
  Population Pyknosed Nuclei (%): 10%
  Population Tubulin-Different-Phenotype (%): 30%
  Total Cell Count: 168
[4]
  Population Apoptotic (%): 28%
  Population Fragmented Nuclei (%): 27%
  Population Healthy Nuclei (%): 40%
  Population Hoechst High Intensity Objects (%): 6%
  Population Membrane Permeable-Phenotype (%): 16%
  Population Mitochondria Different-Phenotype (%): 7%
  Population Mitotic Cells (%): 71%
  Population Normal (%): 93%
  Population Pyknosed Nuclei (%): 32%
  Population Tubulin-Different-Phenotype (%): 60%
  Total Cell Count: 140
[5]
  Population Apoptotic (%): 47%
  Population Fragmented Nuclei (%): 7%
  Population Healthy Nuclei (%): 82%
  Population Hoechst High Intensity Objects (%): 5%
  Population Membrane Permeable-Phenotype (%): 0%
  Population Mitochondria Different-Phenotype (%): 5%
  Population Mitotic Cells (%): 52%
  Population Normal (%): 94%
  Population Pyknosed Nuclei (%): 10%
  Population Tubulin-Different-Phenotype (%): 31%
  Total Cell Count: 201
[6]
  Population Apoptotic (%): 48%
  Population Fragmented Nuclei (%): 26%
  Population Healthy Nuclei (%): 50%
  Population Hoechst High Intensity Objects (%): 0%
  Population Membrane Permeable-Phenotype (%): 10%
  Population Mitochondria Different-Phenotype (%): 10%
  Population Mitotic Cells (%): 51%
  Population Normal (%): 99%
  Population Pyknosed Nuclei (%): 23%
  Population Tubulin-Different-Phenotype (%): 36%
  Total Cell Count: 153
[7]
  Population Apoptotic (%): 50%
  Population Fragmented Nuclei (%): 19%
  Population Healthy Nuclei (%): 72%
  Population Hoechst High Intensity Objects (%): 4%
  Population Membrane Permeable-Phenotype (%): 0%
  Population Mitochondria Different-Phenotype (%): 9%
  Population Mitotic Cells (%): 50%
  Population Normal (%): 95%
  Population Pyknosed Nuclei (%): 7%
  Population Tubulin-Different-Phenotype (%): 30%
  Total Cell Count: 186
[8]
  Population Apoptotic (%): 46%
  Population Fragmented Nuclei (%): 29%
  Population Healthy Nuclei (%): 46%
  Population Hoechst High Intensity Objects (%): 5%
  Population Membrane Permeable-Phenotype (%): 15%
  Population Mitochondria Different-Phenotype (%): 1%
  Population Mitotic Cells (%): 53%
  Population Normal (%): 94%
  Population Pyknosed Nuclei (%): 23%
  Population Tubulin-Different-Phenotype (%): 68%
  Total Cell Count: 136
[9]
  Population Apoptotic (%): 60%
  Population Fragmented Nuclei (%): 15%
  Population Healthy Nuclei (%): 73%
  Population Hoechst High Intensity Objects (%): 7%
  Population Membrane Permeable-Phenotype (%): 0%
  Population Mitochondria Different-Phenotype (%): 4%
  Population Mitotic Cells (%): 39%
  Population Normal (%): 92%
  Population Pyknosed Nuclei (%): 11%
  Population Tubulin-Different-Phenotype (%): 31%
  Total Cell Count: 213
[10]
  Population Apoptotic (%): 50%
  Population Fragmented Nuclei (%): 36%
  Population Healthy Nuclei (%): 45%
  Population Hoechst High Intensity Objects (%): 2%
  Population Membrane Permeable-Phenotype (%): 11%
  Population Mitochondria Different-Phenotype (%): 12%
  Population Mitotic Cells (%): 50%
  Population Normal (%): 97%
  Population Pyknosed Nuclei (%): 17%
  Population Tubulin-Different-Phenotype (%): 56%
  Total Cell Count: 161
[11]
  Population Apoptotic (%): 66%
  Population Fragmented Nuclei (%): 17%
  Population Healthy Nuclei (%): 73%
  Population Hoechst High Intensity Objects (%): 5%
  Population Membrane Permeable-Phenotype (%): 0%
  Population Mitochondria Different-Phenotype (%): 9%
  Population Mitotic Cells (%): 33%
  Population Normal (%): 94%
  Population Pyknosed Nuclei (%): 9%
  Population Tubulin-Different-Phenotype (%): 36%
  Total Cell Count: 176
[12]
  Population Apoptotic (%): 33%
  Population Fragmented Nuclei (%): 46%
  Population Healthy Nuclei (%): 41%
  Population Hoechst High Intensity Objects (%): 2%
  Population Membrane Permeable-Phenotype (%): 8%
  Population Mitochondria Different-Phenotype (%): 2%
  Population Mitotic Cells (%): 66%
  Population Normal (%): 97%
  Population Pyknosed Nuclei (%): 12%
  Population Tubulin-Different-Phenotype (%): 60%
  Total Cell Count: 120
